Rows were chosen to be rich in hits. Some 3.8% of all compounds tested hit in one or more screens of this group.
BB579 growth dn – growth inhibitors of yeast BB579 in restrictive medium, primary screen, yeast lifespan-shortening project, S. cerevisiae; 140,000 tested, 0.51% active; OD615, 48 h; inhibition, % at 10 µM;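 active = inhibition above a set limit, 3 SD over the mean compound inhibition, cut at about 44% in these data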
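System: DeaD yeast strain BB579; buffer or medium: CSMM-D dextrose restrictive medium; technique: OD at 615 nm; schedule: 4 h cell preincubation, 48 h compound exposure, 30 °C humidified; doses: single 10 µM dose; controls: amphotericin B 10 µg/mL, positive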
Yeast life ext – compounds extending yeast replicative lifespan, primary screen, S. cerevisiae, OD615; S. cerevisiae growth with nicotinamide; deaD strain in restrictive glucose medium; inhibition of the nicotinamide effect, % at 10 µM; 130,000 tested, 0.68% active; AID 775, 2007;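 active = inhibition above a set limit, placed 3 SD over the median of all compounds, cut at about 26% in these data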
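Test system: DeaD-strain S. cerevisiae / Buffer or medium: restrictive glucose medium / Also added: nicotinamide 1.5 mM / Doses: one concentration, 10 µM, DMSO 0.25% / Schedule: 48 h at 30 °C / Signal: OD615 measurement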
Measles CPE – compounds protecting cells from measles virus cytopathic effect, primary screen, measles RdRp inhibitor project, single point, MLSMR library, absorbance | 140,000 tested, 1.5% active | AID 841, 2007 | protection (pct of control), % at 4 µM | Measles virus-infected cells, CPE protection; in the data active = protection mostly above about 24%, no sharp cut-off; inactive = mostly below about 26%
SDO1 yeast rescue – growth rescue of sdo1-depleted yeast, primary screen, S. cerevisiae, bone marrow failure model; S. cerevisiae sdo1-depleted JHY4D growth rescue, OD600 30 h; active compounds read high; pdr5 snq2 efflux-pump mutant strain; z-score at 10 µM; 140,000 tested, 0.21% active;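 active = z-score above 3 at both the 24 hr and the 30 hr optical density reads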
RAM inhibit – inhibitors of the yeast RAM network, primary screen, dse1pr::URA3 reporter, 5-FOA selection | S. cerevisiae dse1pr::URA3 reporter, 5-FOA growth OD615, 2 d; analog-sensitive cbk1-as2 kinase mutant strain | inhibition, % at 50 µM | 190,000 tested, 1.8% active | AID 868, 2007;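 active = inhibition above a set limit, 3 SD over mean compound inhibition, cut at about 8.4% in these data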;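 note: inhibition rescues growth on 5-FOA so higher OD means more RAM inhibition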
Each line names hits and unclear results; the compound was inactive in the other large screens.

CN(C)/C=N/S(=O)(=O)c1cccn1-c1ncc(C(F)(F)F)cc1Cl	none (no result: BB579 growth dn, Yeast life ext, Measles CPE, SDO1 yeast rescue)
CC(=O)N=c1sc(C(C)(C)C)c(C)n1C	none
O=C(Cc1c[nH]c2ccccc12)NCc1ccc2c(c1)OCO2	none
CCCN(CC1CC1)C(=O)COC(=O)c1ccc2c(c1)C(=O)N(c1ccc(OCC)cc1)C2=O	RAM inhibit 10.7 (no result: BB579 growth dn, Yeast life ext, Measles CPE, SDO1 yeast rescue)
COc1cccc(/C=N/N2CCN(c3ccccc3OC)CC2)c1	Measles CPE 49.0
COC(=O)c1ccccc1NC(=O)COC(=O)c1ccccc1N=Nc1ccc(N(C)C)cc1	none
CCCCC1CCC(/C(N)=N/O)CC1 (stereo not given)	none
Cc1ccc(C(=O)NNC(=O)CCC(=O)Nc2cccc(Cl)c2C)cc1	none
O=C(CSc1nncs1)NC(=O)NC1CCCC1	none (no result: BB579 growth dn, Yeast life ext, Measles CPE, SDO1 yeast rescue)
Cc1ccccc1OCC(=O)N/N=C/c1ccco1	Measles CPE 44.5
C=CC[n+]1c(-c2ccc(OCC)cc2)csc1NNC(=O)Nc1ccccc1	none
COc1ccccc1NC(=S)c1ccccc1	none
COc1cnc(-c2ccccc2)nc1Oc1ccccc1C	none
O=[N+]([O-])c1ccc(Cl)c(/C=N/NC(=S)Nc2ccccc2)c1	none
CCOC(=O)c1sc(NC(=O)CSc2nc3ccccc3o2)c(C(=O)OCC)c1C	none
O=C(Oc1ccc(Cl)c2cccnc12)c1cccc([N+](=O)[O-])c1	none
Cc1nn(C2CCS(=O)(=O)C2)c(Cl)c1/C=C/C(=O)OCC(=O)c1cc(C)n(-c2ccc(F)cc2)c1C (stereo not given)	Measles CPE 45.7
O=C(NCc1ccc(F)cc1)c1nc(-c2cccs2)no1	RAM inhibit 8.5 (no result: BB579 growth dn, Yeast life ext, Measles CPE, SDO1 yeast rescue)
O=C(CSc1nnc2ccccn12)Nc1nsc(-c2ccccc2)n1	Measles CPE 27.0
CCCC(=O)Nc1ccc2oc(-c3ccncc3)nc2c1	Measles CPE 37
Clc1ccc2[nH]c3c(c2c1)CCc1cn[nH]c1-3	BB579 growth dn 100.3
CCCCCc1c(C)nc(NCc2ccccc2)[nH]c1=O	Measles CPE 36.6
Oc1ccccc1/C=N/n1c2ccccc2c2ccccc21	RAM inhibit 9.7
O=C(CCNc1ccc(Cl)cc1)c1cccs1	none
CC1(C)CC(=O)C(C=NCCN2CCNC2=O)=C(O)C1	Measles CPE 34.8
CC(C)NC(=O)CSc1nnc(-c2ccc(F)cc2)c2ccccc12	none (no result: BB579 growth dn, Yeast life ext, Measles CPE, SDO1 yeast rescue)
Cc1ccc(S(=O)(=O)N(Cc2ccccc2)c2ccccc2C(=O)NCc2ccco2)cc1	RAM inhibit 9.0
CC(=O)/C=C/n1c(=S)oc2ccccc21	Yeast life ext 39.4
CSc1nc2c(c(=O)n1-c1ccc(F)cc1)SCC2	Measles CPE 44 (no result: Yeast life ext)
COc1ccc(-n2nc(C(=O)NCc3ccco3)c3c4ccccc4n(C)c3c2=O)cc1Cl	RAM inhibit 9.8
CCN(CC)CCOc1ccccc1C(C)=O	none (no result: BB579 growth dn, Yeast life ext, Measles CPE, SDO1 yeast rescue)
Cc1ccccc1NC(=O)N1CCN(S(=O)(=O)c2ccccc2)CC1	none (no result: BB579 growth dn, Yeast life ext, Measles CPE, SDO1 yeast rescue)
CCc1cc(C=C(Cl)Cl)oc(=O)c1C	Measles CPE 56
CCN(CC)S(=O)(=O)c1cccc(NC(=O)c2ccc(Br)cc2)c1	RAM inhibit 9.7 (no result: BB579 growth dn, Yeast life ext, Measles CPE, SDO1 yeast rescue)
CC(C)(C)C(=O)NCCc1nc2ccccc2n1CC(=O)c1ccc(Cl)cc1	none
O=C(N/N=C/c1ccccc1Cl)c1nc2ccc([N+](=O)[O-])cc2c(=O)[nH]1	RAM inhibit 10.2 (no result: BB579 growth dn, Yeast life ext, Measles CPE, SDO1 yeast rescue)
Cc1ccc(/C(O)=C2\C(=O)C(=O)N(c3cc(C)on3)C2c2cccc(Br)c2)cc1 (stereo not given)	Yeast life ext 27
Cc1ccc2nc3c(nc2c1)-c1ccccc1C3=O	BB579 growth dn 59.3
